Source: PubChem BioAssay
Activity calls are given as the source filed them.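 The calls were made as follows, unless noted: active = visually confirmed hit in the image check and inhibition above 20%; inconclusive = visually confirmed hit but inhibition not above 20%; inactive = no visual hit in the image check.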

Tests used:
[1] = inhibitors of TNFa-induced NFkB p65 translocation, primary screen, imaging, HUVEC, MLSMR starter and 10KST1 sets (AID 438;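 active = inhibition above 20% together with a positive visual image hit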;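 also: compound added about 3h40 before a 20 min TNFalpha stimulation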;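 as to inhibition: signal is the nuclear over cytoplasmic p65 intensity ratio per well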); settings: HUVEC TNFa-induced p65 nuclear translocation; cell count: measured here: nuclei count (cytotoxicity indicator), at 2.08 µM; inhibition: at 2 µM, stronger effect = higher value, 0% TNFa-plus-vehicle, 100% no-TNFa wells
[2] = reduction of polyQ htt aggregates in cells – imaging, exon1htt(103Q)mCFP cells, high-content imaging, primary screen (AID 483;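 active = visual image review flags a hit and inhibition of aggregation exceeds 20%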;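 also: compound exposure lasted 3 days before fixation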;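 as to nuclei count: percent of the per-plate median nuclei count of sample wells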); settings: exon1htt(103Q)mCFP cell line, aggregate imaging, at 2 µM; inhibition of aggregation: stronger effect = higher value; nuclei count: measured here: cell count, toxicity
[3] = endothelial E-selectin expression blockers – imaging, HUVEC, immunofluorescence, MLSMR starter and 10KST1 sets, primary screen (AID 487); settings: HUVEC TNFalpha-induced E-selectin immunofluorescence imaging, at 2 µM; inhibition: stronger effect = higher value; nuclei count: measured here: cell number, toxicity;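 as to inhibition: signal is fraction of cell area covered by stained E-selectin grains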;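 as to nuclei count: 100% = median nuclei count of all wells on the same plate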
[4] = biological target: Voltage-gated potassium channel subunit beta-2 (Rattus norvegicus) (UniProt P62483); assay: inhibitors of rat Kvbeta2 reductase activity – biochemical, NADPH fluorescence, primary screen (AID 622;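 active = fluorescence slope higher than the sample average by over 3 SD, cut at about -0.22 in these data, passing the limit was not always enough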;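 also: slope of raw intensity against log time taken from 70 to 1610 s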); settings: recombinant KvBeta, 4-cyanobenzaldehyde reduction, at 10 µM, stronger effect = higher value
Voltage-gated potassium channel subunit beta-2 (Rattus norvegicus), sequence (P62483 whole entry, looked up): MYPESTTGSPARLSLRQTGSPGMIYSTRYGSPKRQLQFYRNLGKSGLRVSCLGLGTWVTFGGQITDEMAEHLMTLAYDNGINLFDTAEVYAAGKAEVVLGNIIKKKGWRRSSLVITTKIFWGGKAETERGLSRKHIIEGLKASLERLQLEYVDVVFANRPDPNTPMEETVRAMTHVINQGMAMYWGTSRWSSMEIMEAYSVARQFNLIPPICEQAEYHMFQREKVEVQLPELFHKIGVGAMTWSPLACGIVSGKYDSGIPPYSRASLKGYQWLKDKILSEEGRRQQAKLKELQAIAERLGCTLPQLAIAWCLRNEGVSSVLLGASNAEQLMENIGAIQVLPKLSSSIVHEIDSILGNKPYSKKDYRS

[5] = biological target: Voltage-gated potassium channel subunit beta-2 (Rattus norvegicus) (UniProt P62483); assay: enhancers of rat Kvbeta2 NADPH turnover – biochemical, NADPH fluorescence, primary screen (AID 623;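 active = NADPH fluorescence slope more negative than the mean of all samples by about 3 SD, 99.7% confidence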;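 also: fluorescence intensity change per second fitted from 20 to 320 s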); settings: Recombinant KvBeta, NADPH fluorescence decrease slope, 10 min; at 10 µM; stronger effect = lower value
[6] = biological target: Muscarinic acetylcholine receptor M4 (Homo sapiens) (UniProt P08173); assay: M4-linked GIRK flux change, two-sided – cell-based, HEK293 M4/GIRK, thallium flux, BTC-AM, M4 allosteric agonist project, primary screen (AID 625;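 active = fluorescence slope after compound addition differing from the mean of all tested samples at 99.7% confidence, mostly higher but some lower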;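 also: thallium influx through GIRK channels coupled to M4 in HEK293 cells with BTC-AM dye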); settings: at 10 µM, actives lie on both sides
Muscarinic acetylcholine receptor M4 (Homo sapiens), sequence (P08173 whole entry, looked up): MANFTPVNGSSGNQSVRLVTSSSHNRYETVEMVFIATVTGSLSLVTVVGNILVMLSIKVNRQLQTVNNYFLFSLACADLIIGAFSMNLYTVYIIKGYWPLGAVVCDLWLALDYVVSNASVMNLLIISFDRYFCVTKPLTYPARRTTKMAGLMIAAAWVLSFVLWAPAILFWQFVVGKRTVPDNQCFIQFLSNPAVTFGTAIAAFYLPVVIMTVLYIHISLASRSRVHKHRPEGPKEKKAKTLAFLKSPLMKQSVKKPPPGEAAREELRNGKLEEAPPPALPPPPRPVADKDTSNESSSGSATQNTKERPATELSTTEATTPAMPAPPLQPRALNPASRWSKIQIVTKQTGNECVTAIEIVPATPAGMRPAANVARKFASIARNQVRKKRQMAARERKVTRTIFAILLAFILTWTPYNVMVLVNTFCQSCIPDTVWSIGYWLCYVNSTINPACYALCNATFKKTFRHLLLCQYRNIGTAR
Procedure, shortened: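 Assay system: HEK293 cells with M4 receptor and GIRK channels / Controls: carbachol and DMSO controls / Schedule: 1 h dye loading, 2 min kinetic read / Technique: kinetic fluorescence with BTC-AM dye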

[7] = blockers of RIG-like receptor reporter activation – cell-based, Sendai virus stimulus, luciferase, 10K MLSCN set, TLR/RLR signaling modifier project, primary screen (AID 602276;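 active = inhibition at or above 50% at 10 µM; inactive = inhibition below 50%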;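 also: firefly luciferase from ISG56 promoter only with Renilla not read in this screen; 0% = Sendai virus plus DMSO and 100% = medium plus DMSO without virus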); settings: HEK293 RL24 IRF3 luciferase reporter, at 10 µM, stronger effect = higher value
[8] = TLR3 IRF3 reporter activation blockers – cell-based, poly I:C stimulus, luciferase, 10K MLSCN set, primary screen (AID 602277;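 active = inhibition of the reporter signal at or above 50%; inactive = inhibition below 50%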); settings: HEK293-TLR3 RL24 IRF3 luciferase reporter, at 10 µM, stronger effect = higher value

Structure (SMILES) | cell count [1] | inhibition [1] | inhibition of aggregation [2] | nuclei count [2] [%] | inhibition [3] | nuclei count [3] [%] | fluorescence slope [4] | NADPH fluorescence slope [5] | fluorescence slope [6] | inhibition [7] | inhibition [8]
O=c1cc(COn2nnc3ccc(C(F)(F)F)cc32)nc2sccn12 | 379 | -22% (inactive) | -2.2% (inactive) | 109 | -51.6% (inactive) | 141 | -0.478 (inactive) | 3.2e-05 (inactive) | 0.00817 (inactive) | -2.54% (inactive) | 14.9% (inactive)
CCOC(=O)C1=C(c2ccccc2)Nc2nc(C)nn2C1c1cccc(OC)c1OC (stereo not drawn) | 613 | 1.7% (inactive) | -13.2% (inactive) | 111 | -152% (inactive) | 149 | -0.508 (inactive) | -0.000215 (inactive) | 0.00365 (inactive) | 5.33% (inactive) | 15.1% (inactive)
CCOC(=O)CSC1=Nc2ccccc2C2=NC(CC(=O)NCc3ccc(OC)cc3)C(=O)N12 (stereo not drawn) | 463 | -13.6% (inactive) | -2.2% (inactive) | 64.2 | -23.1% (inactive) | 91.7 | -0.476 (inactive) | -8e-06 (inactive) | 0.00508 (inactive) | 10.6% (inactive) | 20.5% (inactive)
O=S(=O)(c1ccccc1)N1CCSC1c1ccco1 (stereo not drawn) | 444 | 1.2% (inactive) | 7% (inactive) | 100 | 33.5% (inactive) | 102 | -0.555 (inactive) | -4e-05 (inactive) | 0.00572 (inactive) | -30.7% (inactive) | -9.12% (inactive)
NC(=O)SCC(=O)Nc1cccc(Cl)c1 | 449 | -0.5% (inactive) | -7.6% (inactive) | 119 | -267% (inactive) | 132 | -0.576 (inactive) | -1.5e-06 (inactive) | 0.00648 (inactive) | 18.6% (inactive) | 15.3% (inactive)
Cc1ccc(C)c(SCC(=O)Nc2nnc(-c3ccccc3)o2)c1 | 395 | -16.8% (inactive) | -12.6% (inactive) | 99.9 | -16.3% (inactive) | 124 | -0.586 (inactive) | -3.2e-05 (inactive) | 0.00772 (inactive) | 13.5% (inactive) | 19.4% (inactive)
NC(=O)c1c(-c2ccccc2)oc2ccc(O)cc12 | 380 | -4.7% (inactive) | 11.1% (inactive) | 103 | -104% (inactive) | 92.8 | -0.532 (inactive) | -1.2e-05 (inactive) | 0.00463 (inactive) | -8.7% (inactive) | -13.7% (inactive)
CCOc1ccc(-n2c(=O)cc(N3CCN(c4ccccc4)CC3)[nH]c2=O)cc1 | 542 | -4.4% (inactive) | -3.5% (inactive) | 87.1 | -40.5% (inactive) | 108 | -0.411 (inactive) | -1.6e-05 (inactive) | 0.00553 (inactive) | 12.1% (inactive) | 11.2% (inactive)
CN(c1cccc(NC(=O)COc2ccccc2)c1)S(C)(=O)=O | 226 | 7.2% (inactive) | 21.6% (inactive) | 91.6 | -143% (inactive) | 111 | -0.49 (inactive) | 6.4e-05 (inactive) | 0.00411 (inactive) | -58.9% (inactive) | -120% (inactive)
CCNc1nc(NCC)n2c(SCc3nc4ccccc4c(=O)[nH]3)nnc2n1 | 554 | -3.9% (inactive) | 9.2% (inactive) | 84.7 | -31.4% (inactive) | 113 | -0.539 (inactive) | -0.000149 (inactive) | 0.00293 (inactive) | -0.856% (inactive) | -4.01% (inactive)
COC(=O)c1cc(Br)ccc1-c1ccc(/C=N/n2nnnc2N)o1 | 438 | 1% (inactive) | -4.4% (inactive) | 97.9 | -56% (inactive) | 111 | -0.531 (inactive) | -2.3e-05 (inactive) | 0.00728 (inactive) | 15.2% (inactive) | 24.4% (inactive)
c1coc(-c2nnc(-c3cccs3)o2)c1 | 497 | -1.7% (inactive) | 13.3% (inactive) | 75 | -7.2% (inactive) | 115 | -0.51 (inactive) | -6.6e-07 (inactive) | 0.00586 (inactive) | -25.9% (inactive) | -87.8% (inactive)
CC(=O)N(c1ccc(N(C(C)=O)S(=O)(=O)c2cccs2)cc1)S(=O)(=O)c1cccs1 | 458 | 1.3% (inactive) | 11.2% (inactive) | 99.2 | -45.8% (inactive) | 99.4 | -0.472 (inactive) | -0.000256 (inactive) | 0.00408 (inactive) | 4.25% (inactive) | 7.23% (inactive)
CCOC(=O)c1sc2nc3c(cc2c1N)COC(C)(C)C3 | 746 | -5.9% (inactive) | 0.2% (inactive) | 105 | 8.8% (inactive) | 105 | -0.432 (inactive) | -5.4e-06 (inactive) | 0.0043 (inactive) | -38.4% (inactive) | -104% (inactive)
Cc1cc2c(c(=O)n1CCN(C)C)C(c1ccncc1)C(C#N)=C(N)O2 (stereo not drawn) | 552 | 7.7% (inactive) | 5% (inactive) | 102 | -74% (inactive) | 155 | -0.484 (inactive) | -1.3e-05 (inactive) | 0.00498 (inactive) | 5.86% (inactive) | 8.13% (inactive)
CC1(C)C2CCC1(CS(=O)(=O)NCc1ccc(C(=O)O)cc1)C(=O)C2 (stereo not drawn) | 517 | -16.3% (inactive) | 1.1% (inactive) | 90.1 | 46.1% (inactive) | 100 | -0.606 (inactive) | 2.9e-05 (inactive) | 0.00724 (inactive) | 36.1% (inactive) | 30.6% (inactive)
CCc1ccc2nc(NC(=O)CSCc3c(C)noc3C)sc2c1 | 416 | -2% (inactive) | -12.1% (inactive) | 105 | -87.1% (inactive) | 112 | -0.463 (inactive) | 1.1e-05 (inactive) | 0.00795 (inactive) | -52.6% (inactive) | -109% (inactive)
COc1cc(C(=O)N2c3ccccc3CC2C)cc(OC)c1OC (stereo not drawn) | 348 | 4.3% (inactive) | -6.3% (inactive) | 89 | -13.9% (inactive) | 113 | -0.296 (inactive) | -2.6e-05 (inactive) | 0.0071 (inactive) | 17.5% (inactive) | 33.5% (inactive)
CC(C)CCNC(=O)NC(=O)CSc1nnc(-c2ccccc2Br)o1 | 538 | -16.6% (inactive) | 2% (inactive) | 104 | -32.9% (inactive) | 125 | -0.458 (inactive) | 2.9e-05 (inactive) | 0.0066 (inactive) | -3.6% (inactive) | 20.3% (inactive)
CCOC(=O)Nc1sc(=S)n(C)c1C | 719 | -12.5% (inactive) | -2.4% (inactive) | 95.3 | 15.9% (inactive) | 95.4 | -0.545 (inactive) | 2.1e-05 (inactive) | 0.00684 (inactive) | 12.9% (inactive) | 28.8% (inactive)
CCCCC(CC)C(=O)Nc1ccccc1C#N (stereo not drawn) | 452 | 6% (inactive) | -12.4% (inactive) | 106 | -63.4% (inactive) | 118 | -0.419 (inactive) | -2e-05 (inactive) | 0.00611 (inactive) | 14.8% (inactive) | 22.1% (inactive)
CCSc1nnc(NC(=O)CSc2ncccn2)s1 | 278 | 0.5% (inactive) | -3% (inactive) | 105 | -42.2% (inactive) | 111 | -0.529 (inactive) | -4.9e-05 (inactive) | 0.00524 (inactive) | -9.35% (inactive) | 4% (inactive)
CCc1nc(C)c(-c2ccccc2)c(=O)[nH]1 | 211 | 0.8% (inactive) | 5.5% (inactive) | 97.2 | -99.3% (inactive) | 102 | -0.567 (inactive) | -7.1e-06 (inactive) | 0.00452 (inactive) | -0.853% (inactive) | 3.2% (inactive)
CC(C)(C)OC(=O)N1CCOCCOCCN(C(=O)OC(C)(C)C)CCOCCOCC1 | 395 | 0.8% (inactive) | 2.5% (inactive) | 92.3 | -90.1% (inactive) | 119 | -0.579 (inactive) | -6.4e-05 (inactive) | 0.00267 (inactive) | 4.46% (inactive) | 6.47% (inactive)
COc1ccc(-n2c(SCC(=O)Nc3ccc(C(=O)O)cc3)nnc2-c2cccs2)cc1 | 443 | 2.8% (inactive) | -7.1% (inactive) | 91.6 | -43.4% (inactive) | 150 | -0.451 (inactive) | -0.000238 (inactive) | 0.00524 (inactive) | 0.267% (inactive) | 6.83% (inactive)
CC(C(=O)N1c2ccc(F)cc2CCC1C)N1C(=O)c2ccccc2C1=O (stereo not drawn) | 490 | 5% (inactive) | 1.1% (inactive) | 118 | -158% (inactive) | 138 | -0.452 (inactive) | -4.6e-05 (inactive) | 0.00501 (inactive) | 10.8% (inactive) | 11.7% (inactive)
CCc1ccccc1NC(=O)CN(c1cccc(OC)c1)S(C)(=O)=O | 345 | 2.5% (inactive) | -3.1% (inactive) | 99 | -28.2% (inactive) | 111 | -0.544 (inactive) | -7.9e-05 (inactive) | 0.00451 (inactive) | -7.55% (inactive) | -6.22% (inactive)
O=C(NCC1COCCO1)C1CCN(S(=O)(=O)c2ccccc2)CC1 (stereo not drawn) | 621 | -9.6% (inactive) | -7.6% (inactive) | 111 | -28.6% (inactive) | 112 | -0.557 (inactive) | 3.3e-05 (inactive) | 0.0061 (inactive) | 12% (inactive) | 0.992% (inactive)
